NR2E3 ag-1: NR2E3 agonists in two-hybrid cells, primary screen, cell-based, luminescence, CHO-S, Gal4-NCOR/VP16-NR2E3; Photoreceptor-specific nuclear receptor (Homo sapiens), Q9Y5X4; luciferase; inhibition of corepressor binding, % at 3.98 µM; 360,000 tested, 0.35% active; AID 602229, 2012;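 active means inhibition above the mean of all tested compounds plus 3 SD, cut at about 70% in these data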;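 further: higher means lower luciferase signal from less NR2E3 corepressor binding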
Target sequence (Q9Y5X4 whole entry, looked up, the tested form may be a part): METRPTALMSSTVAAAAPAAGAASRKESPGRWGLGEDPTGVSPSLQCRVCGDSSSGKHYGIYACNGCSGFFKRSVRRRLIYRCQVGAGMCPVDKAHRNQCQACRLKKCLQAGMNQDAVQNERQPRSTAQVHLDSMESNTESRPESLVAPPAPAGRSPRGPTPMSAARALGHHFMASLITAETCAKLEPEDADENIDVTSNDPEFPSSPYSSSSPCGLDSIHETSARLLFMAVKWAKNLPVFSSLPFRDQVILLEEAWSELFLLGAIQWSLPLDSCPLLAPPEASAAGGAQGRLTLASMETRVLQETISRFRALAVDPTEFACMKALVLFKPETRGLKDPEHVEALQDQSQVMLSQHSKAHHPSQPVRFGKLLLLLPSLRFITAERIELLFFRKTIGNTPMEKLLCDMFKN
HIF activator: HIF pathway transcriptional activators, primary screen, cell-based, U2OS HRE-luciferase, luminescence | activation, % at 7.5 µM (by protocol) | 300,000 tested, 0.32% active | U2OS HRE-luciferase reporter; normalized: DMSO 0%, desferrioxamine 100% | AID 1910, 2009;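 active means mean activation of at least 10% of the iron chelator positive control signal, with at least half of replicates also reaching 10%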
LMP1 NFkB inh: EBV LMP1-driven NF-kappaB luciferase reporter inhibitors, primary screen, cell-based, luminescence, single point. LMP1-induced NF-kappaB luciferase reporter cells. inhibition, % at 12.5 µM. 350,000 tested, 0.69% active; in the data active means inhibition above about 41%
NR2E3 ag-2: inhibitors of NR2E3-RetCOR corepressor binding, primary screen, NR2E3 agonist project, biochemical, TR-FRET, GST-NR2E3, biotin-RetCOR; Photoreceptor-specific nuclear receptor (Homo sapiens), Q9Y5X4; inhibition of corepressor binding, % at 4.78 µM; 320,000 tested, 0.12% active; 1536-well;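 active means percent inhibition above the cutoff of mean plus 3 SD of all tested compounds, set per screening campaign, cut at about 20% in these data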
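system = GST-tagged NR2E3 plus biotinylated RetCOR corepressor | input = 1.35 nM GST-NR2E3 | also added = 7 nM biotin-RetCOR | schedule = 5 h incubation at 4 °C | measured by = TR-FRET with europium anti-GST and streptavidin-D2, 340 nm excitation | read-out = percent loss of FRET ratio relative to control wells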
TROY NFkB inh: inhibitors of TROY-driven NF-kB signaling, primary screen, Q293 LMP1-TROYcd cells, NF-kB luciferase, uHTS; 360,000 tested, 0.98% active; Q293 LMP1-TROYcd NF-kB luciferase reporter, 4 h; AID 1347056, 2019; inhibition, % at 10 µM;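 active means compounds whose plate-normalised and pattern-corrected inhibition of the luciferase reporter signal at the single screening dose is 50% or more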
NR2E3 ag confirm: NR2E3 agonist confirmation in cells, cell-based, luminescence, CHO-S two-hybrid | shares compounds with NR2E3 ag-1 | CHO-S mammalian two-hybrid NR2E3-NCOR, luciferase luminescence | inhibition, % at 3.98 µM | 2,300 tested, 51% active;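 active means average inhibition above a cutoff equal to the mean inhibition of all tested compounds plus one SD, cut at about 70% in these data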
VP16 counter: GAL4-VP16 reporter modulators, confirmation, counter-screen for NR2E3 agonist project, cell-based, luminescence, CHO-S, high throughput; CHO-S GAL4-VP16 luciferase reporter; inhibition, % at 3.98 µM; shares compounds with NR2E3 ag-1; 2,300 tested, 29% active;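 active means mean inhibition above a cutoff equal to the average over all tested compounds plus one standard deviation, cut at about 70% in these data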;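 further: luciferase from a UAS reporter driven by GAL4-VP16 transactivation; higher means less reporter light so more repression of VP16 activity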
Each line names hits and unclear results; the compound was inactive in the other large screens (follow-up assays come after a bar, where shown). Hits are enriched below; roughly 2% of the tested compounds scored in any of these assays.

Cc1cccc(Nc2nc(NCc3ccco3)c3ccccc3n2)c1	NR2E3 ag-1 74, LMP1 NFkB inh inconclusive | NR2E3 ag confirm 100 | VP16 counter 87
NC(=O)CC(NC(=O)c1ccc(Br)cc1)c1ccc(NCc2ccc(F)cc2)c([N+](=O)[O-])c1 (stereo not drawn)	none
Cc1nc(NCCc2ccc(S(N)(=O)=O)cc2)c2c(C)c(C)sc2n1	none | NR2E3 ag confirm 73 | VP16 counter inactive
O=C1c2cccc3cccc(c23)C(=O)N1CC1CCN(CC(O)COc2ccc3ccccc3c2)CC1 (stereo not drawn)	none | NR2E3 ag confirm inactive | VP16 counter inactive
Cc1nc(C)c(C(=O)NNS(=O)(=O)c2ccc3ccccc3c2)s1	none | NR2E3 ag confirm 82 | VP16 counter 76
CCOC(=O)C1CCN(C(=O)COC(=O)/C=C/c2cccc(OC)c2OC)CC1	none (no result: HIF activator, NR2E3 ag-2)
O=C(COC(=O)c1ccco1)NCCNC(=O)COC(=O)c1ccco1	none
Cc1ccc(OCc2cc(C(=O)N3CCC(Oc4cccnc4)CC3)no2)cc1C	NR2E3 ag-1 97 | NR2E3 ag confirm 91 | VP16 counter inactive
CNc1nc(NCc2ccccc2)c2sccc2n1	none (no result: HIF activator, LMP1 NFkB inh, NR2E3 ag-2)
CCCS(=O)(=O)NC(=O)C1(C)CCCN(C(=O)c2ccco2)C1 (stereo not drawn)	none (no result: HIF activator, LMP1 NFkB inh, NR2E3 ag-2)
Cc1ccc(Nc2nc(N/N=C/c3c[nH]c4ccccc34)nc(N3CCOCC3)n2)cc1	none | NR2E3 ag confirm inactive | VP16 counter inactive
CCOc1ccccc1C(=O)Nc1c[nH]c(=O)[nH]c1=O	none (no result: NR2E3 ag-2)
CC(C)Oc1cc(F)ccc1-c1cc(C(=O)NCc2ccccn2)[nH]n1	none (no result: HIF activator, LMP1 NFkB inh, NR2E3 ag-2)
Cc1cccc(CN2CCN(C3CN(Cc4ccc([N+](=O)[O-])cc4)S(=O)(=O)C3)CC2)c1 (stereo not drawn)	none (no result: HIF activator, LMP1 NFkB inh, NR2E3 ag-2)
O=C(C(=Cc1ccccc1)CN1CCCCC1)c1ccccc1	NR2E3 ag-1 93, LMP1 NFkB inh 90 (no result: HIF activator, NR2E3 ag-2) | NR2E3 ag confirm 101 | VP16 counter inactive
CCCCc1ccc(S(=O)(=O)N/N=C(/C)c2ccncc2)cc1	NR2E3 ag-1 86 | NR2E3 ag confirm inactive | VP16 counter inactive
Cc1nn(-c2ccccc2)c(C)c1NC(=O)COc1ccc(C#N)cc1	none
COc1ccc2ccccc2c1/C=N/NC(=O)c1ccc(C)nc1	none
COc1ccc2c(C(=O)c3ccc(C)cc3)n(Cc3ccc(C(N)=O)cc3)[n+]([O-])c2c1	none (no result: HIF activator)
CCOC(=O)c1ccc(NC(=S)Nc2ccc(C)cc2)cc1	none
O=S(=O)(c1cc(F)ccc1F)N1CCN(c2ncnc3ccccc23)CC1	NR2E3 ag-1 88 (no result: HIF activator, NR2E3 ag-2) | NR2E3 ag confirm 92 | VP16 counter 74
Cn1c(=O)c2[nH]c(CCCCCCCCc3nc4ccccc4[nH]3)nc2n(C)c1=O	none (no result: HIF activator, NR2E3 ag-2) | NR2E3 ag confirm 79 | VP16 counter inactive
Cc1ccc(NS(=O)(=O)c2ccc(-n3cccn3)cc2)cc1C	none | NR2E3 ag confirm inactive | VP16 counter inactive
CCOC(=O)C(=O)NNc1ccc(F)cc1	none (no result: LMP1 NFkB inh) | NR2E3 ag confirm inactive | VP16 counter inactive
CSc1ncc(CN2CCCCC2C(=O)Nc2ccc(Oc3ccccc3)nc2)cn1 (stereo not drawn)	none
CC(CNC(=O)c1cc(COc2ccc3ncccc3c2)on1)c1ccccc1 (stereo not drawn)	NR2E3 ag-1 105, TROY NFkB inh 54 | NR2E3 ag confirm 96 | VP16 counter 80
NC(=O)c1ccc(N2CCN(S(=O)(=O)c3cccs3)CC2)c([N+](=O)[O-])c1	NR2E3 ag-1 82 (no result: HIF activator, NR2E3 ag-2) | NR2E3 ag confirm 95 | VP16 counter 78
C=C[C@]1(C)C=C2C(=O)[C@@]3(O)OC(=O)[C@@]4(CCCC(C)(C)[C@H]34)[C@@]2(O)CC1	NR2E3 ag-1 92 (no result: HIF activator, LMP1 NFkB inh, NR2E3 ag-2) | NR2E3 ag confirm 91 | VP16 counter inactive
CCOC(=O)c1cc(C#N)c(N2CCN(C(=O)c3ccccc3)CC2)nc1C(F)(F)F	none
CCC1Sc2ccc(S(=O)(=O)CCC(=O)Nc3ccc(C(=O)OC)cc3)cc2NC1=O (stereo not drawn)	none
CC(=O)C1=C(c2ccc(Br)cc2)C(=O)c2ccccc2C1=O	NR2E3 ag-1 103, LMP1 NFkB inh 92, TROY NFkB inh 57 | NR2E3 ag confirm 99 | VP16 counter 92
COCCN(CCOC)Cc1cc(=O)oc2cc(C)ccc12	none (no result: HIF activator, LMP1 NFkB inh, NR2E3 ag-2)
Cc1ccc2oc(=O)n(CC(=O)N3CCOCC3)c2c1	none
Cc1cc(/C=N/n2c(COc3ccccc3C)nc3ccccc3c2=O)c(O)c([N+](=O)[O-])c1	none
O=C(NCc1ccccc1)C1=C[C@H](c2csc3ccccc23)C[C@H](OCc2ccc(CO)cc2)O1	none
CCN(CC)c1ccc(Nc2nc(N3CCOCC3)c3ccccc3n2)cc1	NR2E3 ag-1 72 | NR2E3 ag confirm 74 | VP16 counter inactive
COCC1CCCN(C(=O)c2cc(COc3ccc4ncccc4c3)on2)C1 (stereo not drawn)	NR2E3 ag-1 105 | NR2E3 ag confirm 94 | VP16 counter 87
COc1cc2nc(=S)n3[nH]c(CCn4nc(C)cc4C)nc3c2cc1OC	NR2E3 ag-1 85 | NR2E3 ag confirm inactive | VP16 counter inactive
Cc1nc2c(C(=O)NCCC(C)C)c[nH]n2c(=O)c1Cc1ccccc1F	NR2E3 ag-1 100, TROY NFkB inh 69 | NR2E3 ag confirm 86 | VP16 counter inactive
Cc1cc2nc(C)n(CCCNC(=O)Nc3cccc4ccccc34)c2cc1C	none | NR2E3 ag confirm 76 | VP16 counter inactive
CC(=O)c1c(C)[nH]c(C(=O)OCc2cccc(C)c2)c1C	none | NR2E3 ag confirm inactive | VP16 counter inactive
O=[N+]([O-])c1nn(-c2ccc3c(c2)OCCO3)n(O)c1=Nc1ccccc1	NR2E3 ag-1 95, LMP1 NFkB inh 75, TROY NFkB inh 88 | NR2E3 ag confirm 83 | VP16 counter 77
COc1cccc(C2C3=C(Nc4[nH]n(-c5ccccc5)c(=O)c42)c2ccccc2C3=O)c1 (stereo not drawn)	none (no result: NR2E3 ag-1, HIF activator, LMP1 NFkB inh, TROY NFkB inh)
O=[N+]([O-])c1ccc(-c2cnc(SCc3ccccc3Cl)[nH]2)cc1	none
CCCC(C)Sc1nc2c([nH]1)c(=S)n(C)c(=O)n2C (stereo not drawn)	NR2E3 ag-1 82 (no result: HIF activator, NR2E3 ag-2) | NR2E3 ag confirm inactive | VP16 counter inactive
O=S(=O)(Nc1cccc(Cl)c1)c1ccc(-n2cccn2)cc1	none
CN(CC(=O)Nc1ccccc1Cl)C(=O)C1CCN(C(=O)c2ccc(F)cc2)CC1	none (no result: HIF activator)
Cc1ccc(S(=O)(=O)C(NC(=O)c2ccccc2)=C(Cl)Cl)cc1	none
COc1cc(Cl)ccc1OCc1cc(C(=O)NCC(C)c2ccccc2)no1 (stereo not drawn)	none
CC(=O)NC(=C(Cl)Cl)S(=O)(=O)c1ccccc1	none | NR2E3 ag confirm inactive | VP16 counter inactive
